Ecoli WT expand – growth inhibitors of wild-type E. coli, primary screen, strain BW25113, expanded library, OD600; 98,000 tested, 0.15% active; growth inhibition, % at 100 µM; OD600 absorbance;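 active = growth inhibition above about 50% at one test dose, limit read from the data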;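 note: growth measured after 20 h incubation at 37 °C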
HePTP inh – inhibitors of human HePTP phosphatase, primary screen, biochemical, absorbance, leukemia target; recombinant HePTP phosphatase activity, OD absorbance; inhibition, % at 20 µM; 110,000 tested, 0.64% active; AID 521, 2006; in the data active = inhibition above about 50%;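 note: plate controls were vehicle for no effect and reference inhibitor for full effect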
Target sequence (P35236 whole entry, looked up): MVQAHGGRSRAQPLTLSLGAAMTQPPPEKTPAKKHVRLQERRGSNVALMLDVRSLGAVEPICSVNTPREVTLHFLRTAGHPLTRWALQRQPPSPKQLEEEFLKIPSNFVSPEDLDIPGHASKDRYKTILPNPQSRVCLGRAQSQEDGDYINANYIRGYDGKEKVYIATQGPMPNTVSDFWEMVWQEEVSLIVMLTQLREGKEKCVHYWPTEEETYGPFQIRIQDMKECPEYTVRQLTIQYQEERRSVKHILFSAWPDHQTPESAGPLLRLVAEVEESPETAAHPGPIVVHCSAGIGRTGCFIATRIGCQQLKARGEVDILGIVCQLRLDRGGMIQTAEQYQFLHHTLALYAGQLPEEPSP
PostGolgi yeast – phenotypic screen on post-Golgi transport, primary screen | post-Golgi transport phenotypic cell assay | inhibition, % at 10 µM | 98,000 tested, 0.9% active | AID 739, 2007;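 note: yeast cells grown in 1536-well plates; yeast grown about 18 h at 30C before absorbance read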
PLAP activator – PLAP enzyme activators, biochemical, luminescence, HTS | purified PLAP enzyme, luminescent substrate read-out; hits give high values | AID 696, 2007 | 96,000 tested, 1.2% active | activation fold at 20 µM | Alkaline phosphatase, placental type (Homo sapiens), P05187; in the data active = activation fold above about 2
PostGolgi ctrl – growth inhibition of yeast control strain, primary screen, counter-screen for post-Golgi transport modulator project | 98,000 tested, 5% active | inhibition, % at 10 µM | efflux-deficient yeast background strain, growth absorbance A615, 16 h | AID 738, 2007
tolC growth inh – growth inhibitors of E. coli tolC mutant, primary screen, strain BW25113 ΔtolC::kan, 384-well; OD615; growth inhibition, % at 10 µM (by protocol); 65,000 tested, 2.2% active; AID 573, 2007;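 active = growth inhibition at or above a cutoff equal to the mean over every tested compound plus 3 SD, cut at about 60% in these data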;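 note: growth measured after 20 h incubation at 37 °C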
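Assay system: tolC-deleted E. coli BW25113. Medium: kanamycin-containing LB broth (50 µg/mL). Dosing: 10 µM final, single dose. Timing: bacterial growth with compound for 20 h at 37 °C. Detection: A615 absorbance measurement. Read-out basis: growth inhibition in percent.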
Numbers without * were called inactive. An excerpt weighted towards active compounds, which were near 5.5% of everything screened. Cut-off read from the data, not from the text of the source, unless noted: active = inhibition above about 30%; inactive = the rest.

What do the screens show for `COC(=O)CCc1c(C)[nH]c(C(=O)OCc2ccccc2)c1C`?
Ecoli WT expand: 6; HePTP inh: 6; PostGolgi yeast: 13; PLAP activator: 1; PostGolgi ctrl: 31*; tolC growth inh: 2

What do the screens show for `CCOC(=O)c1ccc(N2C(=O)c3n[nH]c(C)c3C2c2ccc(OC)c(OC)c2)cc1` (stereo not given)?
Ecoli WT expand: 11; HePTP inh: 4; PostGolgi yeast: -6; PostGolgi ctrl: 5; tolC growth inh: 8

What do the screens show for `N#Cc1nc(Cc2cccc3ccccc23)oc1NCc1ccc(F)cc1`?
Ecoli WT expand: 4; HePTP inh: 2; PostGolgi yeast: -6; PLAP activator: 0.9; PostGolgi ctrl: 31*; tolC growth inh: 71*

Results for COc1ccc(N=Cc2c(O)n(-c3ccccc3OC)c(=O)[nH]c2=O)cc1 ?
HePTP inh: 0

What do the screens show for `Cc1cc([N+](=O)[O-])ccc1-c1ccc(C(=O)Nc2ccc3oc(-c4ccccc4)nc3c2)o1`?
HePTP inh: 6

What do the screens show for `CN(C)S(=O)(=O)N=C1C=CC(=NS(=O)(=O)N(C)C)C=C1`?
HePTP inh: 18

What do the screens show for `CCOC(=O)C1=NN(C(=O)c2cccc([N+](=O)[O-])c2)C(O)(c2ccc(Cl)cc2)C1` (stereo not given)?
HePTP inh: 104*

How did Cc1ccc(-c2nnc(SCC(=O)OC(C)C)n2N)cc1 do in these assays?
Ecoli WT expand: 1; PostGolgi yeast: -2; PLAP activator: 1.2; PostGolgi ctrl: -2

What do the screens show for `COCCN1Cc2cccc(C(=O)Nc3ccc(C)c(C)c3)c2C1=O`?
Ecoli WT expand: -10; HePTP inh: 3; PostGolgi yeast: 8; PLAP activator: 0.8; PostGolgi ctrl: 25; tolC growth inh: -12

What do the screens show for `CCCc1[nH]n(-c2nc3ccccc3s2)c(=O)c1C=NCC(C)C`?
Ecoli WT expand: 8; PostGolgi yeast: 5; PLAP activator: 2.1*; PostGolgi ctrl: 16

Results for CC1CCc2c(sc(NC(=O)c3cccc(Br)c3)c2C(N)=O)C1 (stereo not given) ?
HePTP inh: -14

How did Cc1cc(C)nc(SCc2nnc(SCC(=O)Nc3nc(-c4ccccc4)cs3)n2-c2ccccc2)n1 do in these assays?
Ecoli WT expand: -1; PostGolgi yeast: -8; PLAP activator: 2*; PostGolgi ctrl: -9

Results for Cc1ccc(C)c(NC(=O)CSc2nnc(CCCCCNC(=O)OC(C)(C)C)o2)c1 ?
Ecoli WT expand: 0; HePTP inh: 3; PostGolgi yeast: 8; PLAP activator: 1.4; PostGolgi ctrl: 0; tolC growth inh: 31

How did O=S(=O)(Nc1ccncc1)c1ccc(Cl)cc1 do in these assays?
Ecoli WT expand: -4; PostGolgi yeast: -4; PLAP activator: 0.9; PostGolgi ctrl: -1

What do the screens show for `CSc1ccc(/C=C/C(=O)c2ccc(NC(=O)c3cccs3)cc2)cc1`?
HePTP inh: -2

How did COc1ccc(NC(=O)C(CC(C)C)NC(=O)c2ccccc2C)cn1 (stereo not given) do in these assays?
Ecoli WT expand: 2; HePTP inh: -2; PostGolgi yeast: -2; PLAP activator: 1.4; PostGolgi ctrl: 3; tolC growth inh: 0

Results for O=[N+]([O-])c1ccc(/C=N\Nc2ccccc2[N+](=O)[O-])o1 ?
HePTP inh: -8

How did O=C(Nc1ccc2c(c1)CCC2)C1CCCN(c2ncccn2)C1 (stereo not given) do in these assays?
Ecoli WT expand: -1; HePTP inh: 2; PostGolgi yeast: -3; PLAP activator: 1.1; PostGolgi ctrl: 0; tolC growth inh: 11

Results for CNS(=O)(=O)c1cc(O)c2c(S(=O)(=O)NC)cc(S(=O)(=O)NC)cc2c1 ?
HePTP inh: -4

What do the screens show for `CC(C(=O)N1c2ccccc2Sc2ccccc21)n1nnc(-c2cccs2)n1` (stereo not given)?
Ecoli WT expand: -16; HePTP inh: 7; PostGolgi yeast: 5; PLAP activator: 1.2; PostGolgi ctrl: 32*; tolC growth inh: 7

What do the screens show for `CN(C)c1ccc(/C=C(\NC(=O)c2ccccc2)C(=O)Nc2ccc(Cl)cc2)cc1`?
HePTP inh: -18

Results for CC(=O)Nc1cccc(NC(=O)c2cccc(I)c2)c1 ?
HePTP inh: 5

What do the screens show for `CCOC(=O)C1=C(C)NC(=O)NC1c1sccc1C` (stereo not given)?
HePTP inh: -8

What do the screens show for `CC(C)CCN1C(=O)c2ccc(C(=O)NCc3ccco3)cc2C1=O`?
Ecoli WT expand: 5; HePTP inh: 4; PostGolgi yeast: -1; PLAP activator: 0.9; PostGolgi ctrl: 11; tolC growth inh: 36

Results for COc1ccc(C2(O)CC3CCC(C2)N3c2cc(C)nc(-c3ccccc3)n2)cc1 (stereo not given) ?
Ecoli WT expand: 2; HePTP inh: 8; PostGolgi yeast: 8; PLAP activator: 1.5; PostGolgi ctrl: 9; tolC growth inh: 87*

What do the screens show for `O=C(/C=C/c1ccccc1)N1CCN(CCN2C(=O)C3C4C=CC(C4)C3C2=O)CC1` (stereo not given)?
HePTP inh: 1

What do the screens show for `COc1ccc(N(CC(=O)Nc2ccccc2C)S(=O)(=O)c2ccccc2)cc1Cl`?
HePTP inh: 0

Results for Cc1cc(C)nc(NS(=O)(=O)c2ccc(NC(=O)c3ccc(S(=O)(=O)N4CCOCC4)cc3)cc2)n1 ?
Ecoli WT expand: -8; HePTP inh: 11; PostGolgi yeast: -3; PLAP activator: 1.3; PostGolgi ctrl: -1

What do the screens show for `CN(Cc1ccccc1)Cc1nc2c(c(=O)n(C)c(=O)n2C)n1Cc1ccc(Cl)cc1`?
Ecoli WT expand: 1; HePTP inh: -3; PostGolgi yeast: 1; PLAP activator: 1.5; PostGolgi ctrl: 31*; tolC growth inh: 51

Results for Cc1ccc(C)c(NC(=O)CSc2nc3ccccc3o2)c1 ?
HePTP inh: 0

Results for O=C(Cc1cccs1)Nc1nc2ccccc2s1 ?
Ecoli WT expand: 0; HePTP inh: 4; PostGolgi yeast: -3; PLAP activator: 1; PostGolgi ctrl: 30*; tolC growth inh: -7

What do the screens show for `O=c1c2ccccc2sc2nc(C3CCCCC3)n(Cc3ccco3)c(=O)c12`?
Ecoli WT expand: 6; HePTP inh: 10; PostGolgi yeast: 47*; PLAP activator: 1.5; PostGolgi ctrl: 50*; tolC growth inh: 52

Results for CC1=C(C(=O)Nc2ccc(Br)cc2)C(c2ccc(O)cc2)NC(=S)N1 (stereo not given) ?
HePTP inh: -19

How did CC(C)OC(=O)CSc1nnc(-c2ccc(Cl)cc2)n1N do in these assays?
Ecoli WT expand: -4; HePTP inh: 1; PostGolgi yeast: 35*; PLAP activator: 0.9; PostGolgi ctrl: -7; tolC growth inh: -15

Results for Cc1ccc2[nH]c(C)c(/C=N/Nc3nc4ccccc4s3)c2c1 ?
Ecoli WT expand: -1; PostGolgi yeast: 49*; PLAP activator: 1; PostGolgi ctrl: 69*

Results for CC(C)(C)c1ccc(OCCNC(=O)c2ncn[nH]2)cc1 ?
Ecoli WT expand: 4; PostGolgi yeast: 13; PLAP activator: 2.7*; PostGolgi ctrl: 3

How did NC(=S)N/N=C/c1ccc(-c2cc(Cl)cc(Cl)c2)o1 do in these assays?
Ecoli WT expand: 5; HePTP inh: -4; PostGolgi yeast: 30; PLAP activator: 0.9; PostGolgi ctrl: 68*

How did CCOC(=O)N1CCN(C(=O)CCCn2c(=S)[nH]c3ccccc3c2=O)CC1 do in these assays?
Ecoli WT expand: 1; HePTP inh: 4; PostGolgi yeast: 1; PLAP activator: 1.4; PostGolgi ctrl: 11; tolC growth inh: -8

How did CC(C)(C)OC(=O)NCCc1nnc(SCc2ccccc2Cl)o1 do in these assays?
Ecoli WT expand: 4; HePTP inh: 6; PostGolgi yeast: 9; PLAP activator: 1.7; PostGolgi ctrl: 11; tolC growth inh: 33

Screening results deposited in PubChem BioAssay by several laboratories.
